Results taken from ChEMBL document CHEMBL5303300, “EUbOPEN Chemogenomics Library - Multiplex” (2023).
“And” between values parts separate entries of the source, which are not always exact repeats. Identical values can stand only once.

System: Fibroblast
Assay: Multiplex assay against human fibroblast
Assay type: toxicity, cell-based
Conditions: number of replicates 2
Outline: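 Hoechst33342, BioTracker Green Microtubule Cytoskeleton Dye, MitoTracker Red and Annexin V Alexa Fluor 680 were added to live cells at seeding, and imaging on a CQ1 microscope at 37°C and 5% CO2 followed compound addition. Gating by CellPathfinder machine learning separated cells into Hoechst high-intensity objects or normal cells, then normal cells into healthy, pyknosed or fragmented nuclei, then pyknosed cells into mitotic or apoptotic. Per cents of healthy-nucleus cells are reported for the tubulin, mitochondrial-mass and membrane-permeability phenotypes.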

[1] = 12 h, 1 µM, compound concentration 1 uM
[2] = 12 h, 10 µM, compound concentration 10 uM
[3] = 24 h, 1 µM, compound concentration 1 uM
[4] = 24 h, 10 µM, compound concentration 10 uM
[5] = 48 h, 1 µM, compound concentration 1 uM
[6] = 48 h, 10 µM, compound concentration 10 uM

## CCNc1ccc(-c2nn(-c3ccccc3C)c3c2C(C)Cc2nc(NC(=O)OC)sc2-3)cn1.O=C(O)C(F)(F)F (configuration not stated)
[1]
  Population Apoptotic (%): 34% and 35%
  Population Fragmented Nuclei (%): 22% and 27%
  Population Healthy Nuclei (%): 60% and 57%
  Population Hoechst High Intensity Objects (%): 0%
  Population Membrane Permeable-Phenotype (%): 5% and 3%
  Population Mitochondria Different-Phenotype (%): 0% and 3%
  Population Mitotic Cells (%): 65%
  Population Normal (%): 100%
  Population Pyknosed Nuclei (%): 17% and 14%
  Population Tubulin-Different-Phenotype (%): 35% and 27%
  Total Cell Count: 255 and 278
[2]
  Population Apoptotic (%): 43% and 57%
  Population Fragmented Nuclei (%): 15% and 26%
  Population Healthy Nuclei (%): 66% and 61%
  Population Hoechst High Intensity Objects (%): 0% and 1%
  Population Membrane Permeable-Phenotype (%): 17% and 10%
  Population Mitochondria Different-Phenotype (%): 6% and 12%
  Population Mitotic Cells (%): 56% and 42%
  Population Normal (%): 100% and 98%
  Population Pyknosed Nuclei (%): 18% and 12%
  Population Tubulin-Different-Phenotype (%): 87% and 86%
  Total Cell Count: 216 and 211
[3]
  Population Apoptotic (%): 40% and 46%
  Population Fragmented Nuclei (%): 20% and 17%
  Population Healthy Nuclei (%): 64% and 70%
  Population Hoechst High Intensity Objects (%): 0%
  Population Membrane Permeable-Phenotype (%): 4% and 3%
  Population Mitochondria Different-Phenotype (%): 2% and 4%
  Population Mitotic Cells (%): 60% and 53%
  Population Normal (%): 100% and 99%
  Population Pyknosed Nuclei (%): 15% and 12%
  Population Tubulin-Different-Phenotype (%): 35% and 28%
  Total Cell Count: 225 and 233
[4]
  Population Apoptotic (%): 62% and 68%
  Population Fragmented Nuclei (%): 21% and 27%
  Population Healthy Nuclei (%): 62% and 65%
  Population Hoechst High Intensity Objects (%): 0%
  Population Membrane Permeable-Phenotype (%): 9% and 8%
  Population Mitochondria Different-Phenotype (%): 12%
  Population Mitotic Cells (%): 37% and 31%
  Population Normal (%): 99% and 100%
  Population Pyknosed Nuclei (%): 16% and 7%
  Population Tubulin-Different-Phenotype (%): 88%
  Total Cell Count: 195 and 209
[5]
  Population Apoptotic (%): 58% and 20%
  Population Fragmented Nuclei (%): 13% and 15%
  Population Healthy Nuclei (%): 77% and 78%
  Population Hoechst High Intensity Objects (%): 0%
  Population Membrane Permeable-Phenotype (%): 5% and 2%
  Population Mitochondria Different-Phenotype (%): 2% and 0%
  Population Mitotic Cells (%): 41% and 80%
  Population Normal (%): 100% and 99%
  Population Pyknosed Nuclei (%): 8% and 6%
  Population Tubulin-Different-Phenotype (%): 26% and 18%
  Total Cell Count: 208 and 225
[6]
  Population Apoptotic (%): 84% and 76%
  Population Fragmented Nuclei (%): 15% and 19%
  Population Healthy Nuclei (%): 65% and 64%
  Population Hoechst High Intensity Objects (%): 0%
  Population Membrane Permeable-Phenotype (%): 5% and 3%
  Population Mitochondria Different-Phenotype (%): 19% and 22%
  Population Mitotic Cells (%): 15% and 24%
  Population Normal (%): 100%
  Population Pyknosed Nuclei (%): 18% and 15%
  Population Tubulin-Different-Phenotype (%): 87% and 90%
  Total Cell Count: 169 and 157

## COc1ncc(-c2cc(-c3ncc(CN4C[C@@H](C)O[C@@H](C)C4)o3)c3cn[nH]c3c2)cc1NS(C)(=O)=O
[1]
  Population Apoptotic (%): 48%
  Population Fragmented Nuclei (%): 7% and 8%
  Population Healthy Nuclei (%): 77% and 70%
  Population Hoechst High Intensity Objects (%): 0%
  Population Membrane Permeable-Phenotype (%): 5% and 10%
  Population Mitochondria Different-Phenotype (%): 0%
  Population Mitotic Cells (%): 51%
  Population Normal (%): 100%
  Population Pyknosed Nuclei (%): 14% and 21%
  Population Tubulin-Different-Phenotype (%): 13% and 11%
  Total Cell Count: 228 and 199
[2]
  Population Apoptotic (%): 30% and 51%
  Population Fragmented Nuclei (%): 4% and 11%
  Population Healthy Nuclei (%): 59% and 66%
  Population Hoechst High Intensity Objects (%): 0%
  Population Membrane Permeable-Phenotype (%): 10% and 9%
  Population Mitochondria Different-Phenotype (%): 3% and 5%
  Population Mitotic Cells (%): 69% and 48%
  Population Normal (%): 100%
  Population Pyknosed Nuclei (%): 35% and 22%
  Population Tubulin-Different-Phenotype (%): 40% and 37%
  Total Cell Count: 129 and 148
[3]
  Population Apoptotic (%): 51% and 60%
  Population Fragmented Nuclei (%): 6% and 9%
  Population Healthy Nuclei (%): 79% and 67%
  Population Hoechst High Intensity Objects (%): 0%
  Population Membrane Permeable-Phenotype (%): 5% and 11%
  Population Mitochondria Different-Phenotype (%): 0%
  Population Mitotic Cells (%): 48% and 39%
  Population Normal (%): 100% and 99%
  Population Pyknosed Nuclei (%): 13% and 23%
  Population Tubulin-Different-Phenotype (%): 9% and 13%
  Total Cell Count: 224 and 204
[4]
  Population Apoptotic (%): 55% and 66%
  Population Fragmented Nuclei (%): 6% and 11%
  Population Healthy Nuclei (%): 62% and 71%
  Population Hoechst High Intensity Objects (%): 0%
  Population Membrane Permeable-Phenotype (%): 0% and 6%
  Population Mitochondria Different-Phenotype (%): 3% and 4%
  Population Mitotic Cells (%): 45% and 33%
  Population Normal (%): 100%
  Population Pyknosed Nuclei (%): 31% and 17%
  Population Tubulin-Different-Phenotype (%): 30% and 25%
  Total Cell Count: 128 and 157
[5]
  Population Apoptotic (%): 69% and 60%
  Population Fragmented Nuclei (%): 12% and 10%
  Population Healthy Nuclei (%): 77% and 74%
  Population Hoechst High Intensity Objects (%): 0%
  Population Membrane Permeable-Phenotype (%): 2% and 7%
  Population Mitochondria Different-Phenotype (%): 0%
  Population Mitotic Cells (%): 30% and 40%
  Population Normal (%): 100% and 99%
  Population Pyknosed Nuclei (%): 9% and 14%
  Population Tubulin-Different-Phenotype (%): 4% and 11%
  Total Cell Count: 235 and 206
[6]
  Population Apoptotic (%): 70% and 78%
  Population Fragmented Nuclei (%): 5% and 13%
  Population Healthy Nuclei (%): 64% and 67%
  Population Hoechst High Intensity Objects (%): 0%
  Population Membrane Permeable-Phenotype (%): 4% and 5%
  Population Mitochondria Different-Phenotype (%): 4% and 1%
  Population Mitotic Cells (%): 30% and 21%
  Population Normal (%): 100% and 99%
  Population Pyknosed Nuclei (%): 29% and 19%
  Population Tubulin-Different-Phenotype (%): 39% and 28%
  Total Cell Count: 134 and 167
